Here are results for one compound from ChEMBL document CHEMBL3526126, “Amide hydrolysis of a novel chemical series of microsomal prostaglandin E synthase-1 inhibitors induces kidney toxicity in the rat” (Drug Metab Dispos, 2013).

In data set [1] the test system is Rattus norvegicus. In words: Toxicity in Wistar Hannover rat kidney assessed as pale organ discoloration at 1000 umol/kg, po qd administered for 7 days measured on day 7 by necroscopic analysis. Type of data set: organism-based. Conditions: in vivo, 168 h.
The subject of data set [2] is Rattus norvegicus. The data set can be described thus: Toxicity in Wistar Hannover rat kidney assessed as presence of dilated tubules mixed with basophils at 1000 umol/kg, po qd administered for 7 days measured on day 7 by necroscopic analysis. The format is organism-based. Conditions: in vivo, 168 h.
The test system of data set [3] is Rattus norvegicus. The data set can be described thus: Toxicity in Wistar Hannover rat kidney assessed as free crystals in renal pelvis at 1000 umol/kg, po qd administered for 7 days measured after day 8 by hematoxylin/eosin staining-based light microscopic analysis. Type of data set: organism-based. Conditions: in vivo, 168 h. The method, boiled down:
(§1)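 Wistar Hannover rats, about 8 weeks old, were gavaged once daily (10 ml/kg) for 7 days. One day after the last dose they were killed by carotid exsanguination under isoflurane/oxygen. Kidneys were fixed in buffered formalin, embedded in paraffin, sectioned, stained with hematoxylin and eosin, and examined by light microscopy.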

Data set [4] deals with Rattus norvegicus. The data set can be described thus: Toxicity in Wistar Hannover rat kidney assessed as transitional cell hyperplasia at 1000 umol/kg, po qd administered for 7 days measured after day 8 by hematoxylin/eosin staining-based light microscopic analysis. The format is organism-based. The following applies: in vivo, 168 h. An outline of the steps: as §1
Data set [5] relates to Rattus norvegicus. In words: Toxicity in Wistar Hannover rat kidney assessed as papillitis at 1000 umol/kg, po qd administered for 7 days measured after day 8 by hematoxylin/eosin staining-based light microscopic analysis. Conditions: in vivo, 168 h. The format is organism-based. An outline of the steps: as §1
A short description of data set [6]: Drug metabolism in Sprague-Dawley rat hepatocytes assessed as formation of 4-(phenylethynyl)benzoic acid metabolite hyd at 1 to 10 uM by LC-MS analysis. Type of data set: ADME, cell-based, Hepatocyte. The method, boiled down:
(§2)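 Hepatocytes at 1 × 10^6 cells/ml in William's medium incubated at 37°C with gentle shaking under 5% CO2. Substrate was at […]. Metabolites were analysed by LC-MS.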

Data set [7] is described as follows: Drug metabolism in Sprague-Dawley rat hepatocytes assessed as formation of benzene-1,2-disulfonamide metabolite M1 at 1 to 10 uM by LC-MS analysis. Type of data set: ADME, cell-based, Hepatocyte. An outline of the steps: as §2
The subject of data set [8] is Rattus norvegicus. The data set can be described thus: Drug metabolism in Wistar Hannover rat assessed as formation of oxidized and sulfate-conjugated metabolite in plasma at 500 umol/kg, po qd administered for 7 days measured on day 7 by LC-MS analysis. Type of data set: ADME, organism-based. Conditions: in vivo, 168 h.
A short description of data set [9]: AUC (0 to 24 hrs) in Sprague-Dawley rat at 1000 umol/kg, po qd administered for 7 days measured on day 7. The format is ADME, organism-based. On the set-up: time < 24 hr, dose 1000 umol/kg, route oral. The following applies: plasma. The method, boiled down: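 Toxicity study 2: 2 female satellite rats per dose group. Dosing was once daily by oral gavage (10 ml/kg) for 7 days. Tail-vein EDTA blood was taken at 2, 4, 6, 7 and 24 h on day 1 and on day 7, then chilled and centrifuged to plasma. Parent and M1 were quantified by LC-MS/MS, with M1 measured in negative electrospray mode.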

Data set [10] is described as follows: Cmax in male Wistar Hannover rat at 500 umol/kg, po qd measured on day 1. Conditions: in vivo.
Data set [11] in a line: AUC (0 to 24 hrs) in Wistar Hannover rat at 1000 umol/kg, po qd measured on day 1. Conditions: plasma.
Data set [12] is described as follows: AUC (0 to 24 hrs) in male Wistar Hannover rat at 1000 umol/kg, po qd measured on day 1. The following applies: plasma.
A short description of data set [13]: AUC (0 to 24 hrs) in female Wistar Hannover rat at 500 umol/kg, po qd measured on day 1. Conditions: plasma.
The nature of data set [14]: Cmax in female Wistar Hannover rat at 500 umol/kg, po qd administered for 7 days measured on day 7. The following applies: in vivo.

With `NS(=O)(=O)c1ccccc1S(=O)(=O)NC(=O)c1ccc(C#Cc2ccccc2)cc1`, the Activity result in [1], in data set [2], in data set [3], in data set [4] and in data set [5] was “Toxic” throughout. Further, the results for the Drug metabolism entry in data set [6], in [7] and in data set [8] were “metabolite_detected”, “metabolite_not_detected” and “metabolite_detected”, respectively. Besides, the exposure (AUC) at 24 h in data set [9] stood at 990 µM·h. Moreover, the Cmax was 73 µM in data set [10] and 39 µM in data set [14]. Moreover, the AUC(0-t) at 24 h in data set [11] came out at 1370 µM·h; in [12], 610 µM·h; in [13], 450 µM·h.
